Legend:
Type in all cases: functional, cell-based
HeLa = experiment: Cytotoxicity against human HeLa cells after 72 hrs by MTT assay
Procedure, shortened: (§1)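 Incubation was 72 h at 37 °C in 95% air/5% CO₂. MTT was then added for 4 h and absorbance read at 490 nm. EC₅₀ is the concentration giving 50% growth inhibition versus untreated control; 5-fluorouridine served as reference.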

[1] = Cytotoxicity against human LAC cells after 72 hrs by MTT assay; procedure, shortened: as §1
A549 = experiment: Cytotoxicity against human A549 cells after 72 hrs by MTT assay; details: A549, 72 h; procedure, shortened: as §1
HepG2 = experiment: Cytotoxicity against human HepG2 cells after 72 hrs by MTT assay; details: HepG2, 72 h; procedure, shortened: as §1

For `CCS[C@@H]1[C@H](SCC)[C@@H](Cn2cc(-c3ccccc3C(F)(F)F)nn2)O[C@H]1n1cc(C)c(=O)[nH]c1=O`, the EC50 (HeLa) was 54.3 µM, the EC50 [1] was 50.6 µM and the EC50 (A549) was 7.23 µM. For the same molecule, the EC50 (HepG2) was 22.1 µM.
`CCOC(=O)c1cn(C[C@H]2O[C@@H](n3cc(C)c(=O)[nH]c3=O)[C@H](SCC)[C@@H]2SCC)nn1` showed an EC50 (HeLa) of at least 100 µM, an EC50 [1] of at least 100 µM and an EC50 (A549) of at least 100 µM. It also gave an EC50 (HepG2) of at least 100 µM.
For `CCS[C@@H]1[C@H](SCC)[C@@H](Cn2cc(-c3ccc(C)cc3)nn2)O[C@H]1n1cc(C)c(=O)[nH]c1=O`, the EC50 (HeLa) was 77.5 µM, the EC50 [1] was at least 100 µM and the EC50 (A549) was 12.3 µM. For the same molecule, the EC50 (HepG2) was 21.6 µM.
For `CCS[C@@H]1[C@H](SCC)[C@@H](Cn2cc(-c3cccc(C)c3)nn2)O[C@H]1n1ccc(=O)[nH]c1=O`, the EC50 (HeLa) was 18.8 µM, the EC50 [1] was 99 µM and the EC50 (A549) was 12.2 µM. It also gave an EC50 (HepG2) of 18.3 µM.
In the case of `CCS[C@@H]1[C@H](SCC)[C@@H](Cn2cc(-c3ccc(OC)cc3)nn2)O[C@H]1n1ccc(=O)[nH]c1=O`, the EC50 (HeLa) is reported as 27.7 µM, the EC50 [1] is reported as 24.3 µM and the EC50 (A549) is reported as 16.8 µM. It also gave an EC50 (HepG2) of 16.2 µM.
For `CCS[C@@H]1[C@H](SCC)[C@@H](Cn2cc(-c3ccc(OC)cc3)nn2)O[C@H]1n1cc(C)c(=O)[nH]c1=O`, the EC50 (HeLa) was 66 µM, the EC50 [1] was 25.9 µM and the EC50 (A549) was 38.8 µM. It also gave an EC50 (HepG2) of 22.8 µM.
For `CCS[C@@H]1[C@H](SCC)[C@@H](Cn2cc(-c3ccc(F)cc3)nn2)O[C@H]1n1cc(C)c(=O)[nH]c1=O`, the EC50 (HeLa) was 39.5 µM, the EC50 [1] was at least 100 µM and the EC50 (A549) was at least 100 µM. It also gave an EC50 (HepG2) of 22.7 µM.
Molecule `CCS[C@@H]1[C@H](SCC)[C@@H](Cn2cc(-c3ccccc3)nn2)O[C@H]1n1cc(C)c(=O)[nH]c1=O` has an EC50 (HeLa) of 1.89 µM, an EC50 (A549) of 31.7 µM and an EC50 (HepG2) of 65 µM.
Work on `CCS[C@@H]1[C@H](SCC)[C@@H](Cn2cc(-c3ccccc3)nn2)O[C@H]1n1ccc(N)nc1=O` yielded an EC50 (HeLa) of 33.5 µM, an EC50 (A549) of 64 µM and an EC50 (HepG2) of 57.1 µM.
`CCS[C@@H]1[C@H](SCC)[C@@H](Cn2cc(-c3cccs3)nn2)O[C@H]1n1cc(C)c(=O)[nH]c1=O` gave an EC50 (HeLa) of 54.9 µM, an EC50 [1] of at least 100 µM and an EC50 (A549) of 37.3 µM. It also gave an EC50 (HepG2) of at least 100 µM.
For `CCS[C@@H]1[C@H](SCC)[C@@H](Cn2cc(-c3ccccc3C(F)(F)F)nn2)O[C@H]1n1ccc(=O)[nH]c1=O`, the EC50 (HeLa) was 32.8 µM, the EC50 [1] was 81.1 µM and the EC50 (A549) was 19.4 µM. It also gave an EC50 (HepG2) of 30.3 µM.
`CCS[C@@H]1[C@H](SCC)[C@@H](Cn2cc(-c3ccccc3)nn2)O[C@H]1n1ccc(=O)[nH]c1=O` showed an EC50 (HeLa) of 6.59 µM, an EC50 (A549) of 3.04 µM and an EC50 (HepG2) of 8.38 µM.
`CCS[C@@H]1[C@H](SCC)[C@@H](Cn2cc(-c3ccc(F)cc3)nn2)O[C@H]1n1ccc(=O)[nH]c1=O` showed an EC50 (HeLa) of 37.4 µM, an EC50 [1] of 72.4 µM and an EC50 (A549) of 22.9 µM. It also gave an EC50 (HepG2) of 22.6 µM.
Molecule `CCS[C@@H]1[C@H](SCC)[C@@H](Cn2cc(-c3cccs3)nn2)O[C@H]1n1ccc(=O)[nH]c1=O` has an EC50 (HeLa) of at least 100 µM, an EC50 [1] of 86.5 µM and an EC50 (A549) of at least 100 µM. It also gave an EC50 (HepG2) of 91.8 µM.
With `CCS[C@@H]1[C@H](SCC)[C@@H](Cn2cc(COC(C)=O)nn2)O[C@H]1n1ccc(=O)[nH]c1=O` the EC50 (HeLa) was at least 100 µM, the EC50 [1] was at least 100 µM and the EC50 (A549) was at least 100 µM. The EC50 (HepG2) was at least 100 µM.
With `CCOC(=O)c1cn(C[C@H]2O[C@@H](n3ccc(=O)[nH]c3=O)[C@H](SCC)[C@@H]2SCC)nn1` the EC50 (HeLa) was at least 100 µM, the EC50 [1] was at least 100 µM and the EC50 (A549) was at least 100 µM. It also gave an EC50 (HepG2) of at least 100 µM.
Molecule `CCS[C@@H]1[C@H](SCC)[C@@H](Cn2cc(-c3ccc(C)cc3)nn2)O[C@H]1n1ccc(=O)[nH]c1=O` has an EC50 (HeLa) of 46.7 µM, an EC50 [1] of at least 100 µM and an EC50 (A549) of 6.78 µM. The EC50 (HepG2) was 19.9 µM.
Molecule `O=c1[nH]cc(F)c(=O)[nH]1` [FLUOROURACIL] has an EC50 (HeLa) of 79.8 µM, an EC50 [1] of 43.7 µM and an EC50 (A549) of 100 µM. The EC50 (HepG2) was 52.4 µM.

Reference: ChEMBL document CHEMBL1177871, “Synthesis and antitumor activity of novel 2',3'-diethanethio-2',3',5'-trideoxy-5'-triazolonucleoside analogues” (Eur J Med Chem, 2010)
